Assay results taken from ChEMBL document CHEMBL5678808, “Human target validation of phosphoinositide 3-kinase (PI3K)β: effects on platelets and insulin sensitivity, using AZD6482 a novel PI3Kβ inhibitor” (J Thromb Haemost, 2012).

Assays:
[1] = Toxicity in Sprague-Dawley rat hyperinsulinemic-euglycemic glucose clamp model assessed as increase in blood pressure at 1000 ug/kg/min, iv for 2 mins followed by 50 ug/kg/min, iv for 28 mins; format: organism-based; conditions: in vivo, 0.5 h, time 30 min
Procedure, shortened: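 Anesthetized rats underwent two consecutive hyperinsulinemic–euglycemic clamps with human insulin infusion: a baseline Clamp1, then Clamp2 with vehicle or AZD6482 i.v. (n = 4–5/group). Blood pressure and heart rate were followed during control periods and after drug administration. Steady-state glucose infusion rate maintained euglycemia.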

[2] = biological target: Mitogen-activated protein kinase 11 (Homo sapiens) (UniProt Q15759); experiment: Inhibition of human p38b at 10 uM relative to control
[3] = tested on: Rattus norvegicus; experiment: Insulin sensitizing activity in Sprague-Dawley rat hyperinsulinemic-euglycemic glucose clamp model assessed as glucose level during infusion of human insulin at 1000 ug/kg/min, iv for 2 mins followed by 50 ug/kg/min, iv for 28 mins measured during clamp 1 by colorimetry (reference value: 8.4 +/- 0.8 mM); format: functional; conditions: time 30 min, 0.5 h
Procedure, shortened: (§1)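 Anesthetized rats; hyperinsulinemic–euglycemic clamp with human insulin infused. A baseline clamp (Clamp1) was followed by a second clamp (Clamp2) with vehicle or drug i.v. The drug was given as a low dose (1000 μg kg−1 + 50 μg kg min−1) or a high dose (6000 μg kg−1 + 300 μg kg min−1). Steady-state glucose infusion rate for euglycemia was recorded, with plasma glucose, human insulin and total insulin; mean ± SEM, n = 4–5/group.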

[4] = biological target: Serine/threonine-protein kinase PAK 2 (Homo sapiens) (UniProt Q13177); experiment: Inhibition of human PAK2 at 10 uM relative to control
[5] = tested on: Rattus norvegicus; experiment: Insulin sensitizing activity in Sprague-Dawley rat hyperinsulinemic-euglycemic glucose clamp model assessed as total insulin level during infusion of human insulin at 1000 ug/kg/min, iv for 2 mins followed by 50 ug/kg/min, iv for 28 mins measured during clamp 2 (reference value: 2.2 +/- 0.1 nM); format: functional; conditions: time 30 min, 0.5 h; procedure, shortened: as §1
[6] = Toxicity in Sprague-Dawley rat assessed as change in blood pressure at 6000 ug/kg, iv for 2 mins followed by 300 ug/kg/min, iv for 28 mins; format: organism-based; conditions: in vivo, 6 mg/kg, 0.5 h, time 30 min
Procedure, shortened: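 Blood pressure was monitored in anesthetized rats during hyperinsulinemic–euglycemic clamps. There was an initial control period, then i.v. drug at 1000 μg kg−1 + 50 μg kg min−1 or 6000 μg kg−1 + 300 μg kg min−1. Heart rate was also recorded.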

[7] = biological target: cAMP-dependent protein kinase (PKA) (Homo sapiens) (UniProt P22694+P17612+P22612); experiment: Inhibition of PKA (unknown origin) at 10 uM relative to control; format: protein assay
[8] = Plasma concentration in Sprague-Dawley rat hyperinsulinemic-euglycemic glucose clamp model at […], iv for 2 mins followed by 300 ug/kg/min, iv for 28 mins; format: ADME, organism-based; conditions: time 30 min
Procedure, shortened: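 Plasma drug levels were sampled during the drug-infusion clamp period (Clamp2) in anesthetized rats under a human-insulin hyperinsulinemic–euglycemic clamp. I.v. regimens were 1000 μg kg−1 + 50 μg kg min−1 or 6000 μg kg−1 + 300 μg kg min−1; mean ± SEM, n = 4–5/group.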

[9] = biological target: Tyrosine-protein kinase JAK3 (Homo sapiens, UniProt P52333); experiment: Inhibition of human JAK3
[10] = biological target: Vascular endothelial growth factor receptor 2 (Homo sapiens, UniProt P35968); experiment: Inhibition of human KDR
[11] = biological target: Serine/threonine-protein kinase PAK 4 (Homo sapiens) (UniProt O96013); experiment: Inhibition of human PAK4 at 10 uM relative to control
[12] = biological target: Serine/threonine-protein kinase Chk2 (Homo sapiens) (UniProt O96017); experiment: Inhibition of human CHK2 at 10 uM relative to control
[13] = biological target: Rho-associated protein kinase 2 (Rattus norvegicus) (UniProt Q62868); experiment: Inhibition of rat ROCK2 at 10 uM relative to control
[14] = biological target: Ribosomal protein S6 kinase alpha-1 (Homo sapiens) (UniProt Q15418); experiment: Inhibition of MAPK Activated Protein Kinase-1a (unknown origin) at 10 uM relative to control
[15] = biological target: Mitogen-activated protein kinase 9 (Homo sapiens) (UniProt P45984); experiment: Inhibition of human MAPK9 at 10 uM relative to control
[16] = biological target: Proto-oncogene tyrosine-protein kinase LCK (Mus musculus) (UniProt P06240); experiment: Inhibition of mouse LCK at 10 uM relative to control
[17] = biological target: MAP kinase-interacting serine/threonine-protein kinase 2 (Homo sapiens) (UniProt Q9HBH9); experiment: Inhibition of human MNK2 at 10 uM relative to control
[18] = biological target: Mitogen-activated protein kinase 13 (Homo sapiens) (UniProt O15264); experiment: Inhibition of human MAPK13 at 10 uM relative to control
[19] = biological target: RAC-beta serine/threonine-protein kinase (Homo sapiens) (UniProt P31751); experiment: Inhibition of human AKT2 at 10 uM relative to control
[20] = biological target: Aurora kinase C (Homo sapiens) (UniProt Q9UQB9); experiment: Inhibition of human AuroraC at 10 uM relative to control
[21] = biological target: Aurora kinase B (Homo sapiens, UniProt Q96GD4); experiment: Inhibition of human AurKB
[22] = biological target: DNA-dependent protein kinase catalytic subunit (Homo sapiens, UniProt P78527); experiment: Inhibition of human DNA-PK assessed as reduction in protein phosphorylation by ELISA
Procedure, shortened: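 Recombinant human DNA-PK was tested in a functional assay, with substrate protein phosphorylation read by ELISA. IC50 is reported as mean ± SEM, with the number of determinations given.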

[23] = organism: Rattus norvegicus; experiment: Inhibition of rat CK1 at 10 uM relative to control
[24] = Toxicity in Sprague-Dawley rat assessed as change in heart rate at 30000 ug/kg, iv for 2 mins followed by 1500 ug/kg/min, iv for 28 mins; format: organism-based; conditions: in vivo, 30 mg/kg, 0.5 h, time 30 min
Procedure, shortened: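 Overnight-fasted anesthetized rats got three consecutive escalating i.v. doses over 30 min each (n = 4/group). Heart rate and blood pressure were followed alongside end-of-interval blood samples for plasma drug exposure, glucose and insulin (relative HOMA index experiments).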

[25] = biological target: Serine/threonine-protein kinase BRSK2 (Homo sapiens) (UniProt Q8IWQ3); experiment: Inhibition of human BRSK2 at 10 uM relative to control
[26] = tested on: Rattus norvegicus; experiment: Insulin sensitizing activity in Sprague-Dawley rat hyperinsulinemic-euglycemic glucose clamp model assessed as human insulin level during infusion of human insulin at 1000 ug/kg/min, iv for 2 mins followed by 50 ug/kg/min, iv for 28 mins measured during clamp 2 (reference value: 1.8 +/- 0.1 nM); format: functional; conditions: time 30 min, 0.5 h; procedure, shortened: as §1
[27] = Plasma concentration in human at 0.9 to 13.5 mg, iv administered for 3 hrs via infusion by LC-MS/MS analysis; format: ADME, organism-based; conditions: dose 0.9-13.5 mg
Procedure, shortened: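 Randomized, double-blind, placebo-controlled single ascending dose study in healthy males aged 18–36, given a 3-h i.v. infusion. Plasma drug was measured by protein precipitation then LC-MS/MS, with non-compartmental PK analysis. The 3-h end-of-infusion sample was taken as steady-state concentration; mean, n = 6/dose.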

[28] = biological target: Tyrosine-protein kinase ZAP-70 (Homo sapiens, UniProt P43403); experiment: Inhibition of human ZAP70
Chain of Tyrosine-protein kinase ZAP-70 (P43403 whole entry): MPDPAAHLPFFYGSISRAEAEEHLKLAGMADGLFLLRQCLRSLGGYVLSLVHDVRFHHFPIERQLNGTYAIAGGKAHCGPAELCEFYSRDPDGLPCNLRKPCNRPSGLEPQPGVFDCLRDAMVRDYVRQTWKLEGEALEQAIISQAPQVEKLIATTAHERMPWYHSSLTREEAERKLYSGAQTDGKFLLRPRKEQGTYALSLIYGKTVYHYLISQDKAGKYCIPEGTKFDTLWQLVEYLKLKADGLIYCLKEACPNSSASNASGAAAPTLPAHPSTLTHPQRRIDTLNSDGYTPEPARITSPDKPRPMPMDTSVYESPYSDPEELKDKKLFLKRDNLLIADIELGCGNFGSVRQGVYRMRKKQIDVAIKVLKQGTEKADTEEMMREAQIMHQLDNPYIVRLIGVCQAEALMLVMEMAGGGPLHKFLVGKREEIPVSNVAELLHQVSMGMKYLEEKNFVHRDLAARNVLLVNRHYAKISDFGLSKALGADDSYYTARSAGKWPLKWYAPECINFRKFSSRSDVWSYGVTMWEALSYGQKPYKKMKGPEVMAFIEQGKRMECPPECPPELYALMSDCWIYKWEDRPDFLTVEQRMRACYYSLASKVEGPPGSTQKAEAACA

Chain of Serine/threonine-protein kinase Chk2 (Homo sapiens) (O96017 whole entry): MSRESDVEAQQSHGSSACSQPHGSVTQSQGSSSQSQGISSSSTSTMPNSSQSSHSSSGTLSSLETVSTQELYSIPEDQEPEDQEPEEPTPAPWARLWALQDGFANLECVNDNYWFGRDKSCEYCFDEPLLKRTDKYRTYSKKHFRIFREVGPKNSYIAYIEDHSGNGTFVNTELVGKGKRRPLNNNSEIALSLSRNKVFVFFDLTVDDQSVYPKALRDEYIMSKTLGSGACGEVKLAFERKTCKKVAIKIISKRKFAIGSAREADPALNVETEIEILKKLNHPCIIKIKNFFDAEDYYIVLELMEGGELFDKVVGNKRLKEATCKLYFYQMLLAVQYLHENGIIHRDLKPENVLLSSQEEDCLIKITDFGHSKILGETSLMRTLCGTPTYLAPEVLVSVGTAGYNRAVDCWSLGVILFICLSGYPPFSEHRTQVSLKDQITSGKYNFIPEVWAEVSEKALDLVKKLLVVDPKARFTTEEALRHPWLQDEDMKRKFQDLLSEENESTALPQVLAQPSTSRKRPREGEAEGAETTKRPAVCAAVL
Chain of Tyrosine-protein kinase JAK3 (P52333 whole entry): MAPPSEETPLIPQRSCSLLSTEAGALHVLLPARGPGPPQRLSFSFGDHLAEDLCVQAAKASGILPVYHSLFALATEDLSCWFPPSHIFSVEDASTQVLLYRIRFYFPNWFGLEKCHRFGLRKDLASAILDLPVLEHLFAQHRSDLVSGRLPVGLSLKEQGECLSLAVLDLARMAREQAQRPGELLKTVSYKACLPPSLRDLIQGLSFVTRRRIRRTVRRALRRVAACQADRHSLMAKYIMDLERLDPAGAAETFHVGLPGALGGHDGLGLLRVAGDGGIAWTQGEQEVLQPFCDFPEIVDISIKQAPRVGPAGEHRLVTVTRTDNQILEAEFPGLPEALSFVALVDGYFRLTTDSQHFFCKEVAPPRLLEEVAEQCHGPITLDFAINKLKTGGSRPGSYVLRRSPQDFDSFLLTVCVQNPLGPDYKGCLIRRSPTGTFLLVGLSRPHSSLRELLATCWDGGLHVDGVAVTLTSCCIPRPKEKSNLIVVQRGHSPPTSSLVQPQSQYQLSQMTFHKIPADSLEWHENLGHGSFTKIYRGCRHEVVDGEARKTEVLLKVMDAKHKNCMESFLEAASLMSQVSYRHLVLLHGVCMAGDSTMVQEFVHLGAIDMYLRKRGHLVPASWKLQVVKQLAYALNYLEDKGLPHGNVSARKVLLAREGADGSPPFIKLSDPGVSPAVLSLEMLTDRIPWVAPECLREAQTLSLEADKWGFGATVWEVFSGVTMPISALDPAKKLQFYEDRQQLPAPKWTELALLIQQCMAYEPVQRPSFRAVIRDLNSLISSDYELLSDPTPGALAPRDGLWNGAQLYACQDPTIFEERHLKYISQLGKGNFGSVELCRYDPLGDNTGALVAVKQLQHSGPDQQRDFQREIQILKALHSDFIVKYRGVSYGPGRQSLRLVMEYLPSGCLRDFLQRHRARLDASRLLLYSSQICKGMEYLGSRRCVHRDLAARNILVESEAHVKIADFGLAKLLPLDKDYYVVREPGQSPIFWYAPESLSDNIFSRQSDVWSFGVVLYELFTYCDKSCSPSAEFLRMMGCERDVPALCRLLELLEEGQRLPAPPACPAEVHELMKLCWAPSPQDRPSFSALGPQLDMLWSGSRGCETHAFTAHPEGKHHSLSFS
Chain of Serine/threonine-protein kinase PAK 2 (Homo sapiens) (Q13177 whole entry, the tested form may be a part): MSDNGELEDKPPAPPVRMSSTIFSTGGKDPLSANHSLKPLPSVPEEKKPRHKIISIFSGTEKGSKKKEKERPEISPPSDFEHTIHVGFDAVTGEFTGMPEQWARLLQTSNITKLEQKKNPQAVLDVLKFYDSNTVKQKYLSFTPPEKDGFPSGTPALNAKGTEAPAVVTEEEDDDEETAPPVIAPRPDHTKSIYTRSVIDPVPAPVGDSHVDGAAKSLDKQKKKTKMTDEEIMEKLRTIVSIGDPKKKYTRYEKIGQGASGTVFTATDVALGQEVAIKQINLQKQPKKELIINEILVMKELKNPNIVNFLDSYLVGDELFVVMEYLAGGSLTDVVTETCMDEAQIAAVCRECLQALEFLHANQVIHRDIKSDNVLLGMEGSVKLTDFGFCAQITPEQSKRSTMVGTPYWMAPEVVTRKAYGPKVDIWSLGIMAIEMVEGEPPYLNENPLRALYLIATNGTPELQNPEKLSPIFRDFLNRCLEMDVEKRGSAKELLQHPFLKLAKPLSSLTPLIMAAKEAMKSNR
Chain of Ribosomal protein S6 kinase alpha-1 (Homo sapiens) (Q15418 whole entry): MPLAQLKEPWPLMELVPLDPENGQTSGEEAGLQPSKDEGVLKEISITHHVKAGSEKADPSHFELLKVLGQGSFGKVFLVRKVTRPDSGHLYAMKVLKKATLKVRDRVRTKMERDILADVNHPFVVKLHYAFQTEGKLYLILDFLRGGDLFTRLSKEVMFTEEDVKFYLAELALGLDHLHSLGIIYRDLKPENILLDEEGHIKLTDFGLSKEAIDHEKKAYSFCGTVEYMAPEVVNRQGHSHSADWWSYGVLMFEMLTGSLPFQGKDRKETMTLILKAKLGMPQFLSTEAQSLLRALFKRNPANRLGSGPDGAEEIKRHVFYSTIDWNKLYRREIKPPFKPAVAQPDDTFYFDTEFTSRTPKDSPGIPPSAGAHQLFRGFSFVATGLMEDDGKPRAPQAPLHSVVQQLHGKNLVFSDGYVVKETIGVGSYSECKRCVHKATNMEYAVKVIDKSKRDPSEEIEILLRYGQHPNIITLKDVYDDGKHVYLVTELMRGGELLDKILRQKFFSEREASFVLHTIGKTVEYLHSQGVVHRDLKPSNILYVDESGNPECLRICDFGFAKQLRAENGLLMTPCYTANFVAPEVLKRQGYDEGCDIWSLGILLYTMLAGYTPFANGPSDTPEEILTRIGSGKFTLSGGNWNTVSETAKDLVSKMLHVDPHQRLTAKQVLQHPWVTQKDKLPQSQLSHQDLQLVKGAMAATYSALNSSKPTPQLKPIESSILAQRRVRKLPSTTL
Chain of Proto-oncogene tyrosine-protein kinase LCK (Mus musculus) (P06240 whole entry, looked up): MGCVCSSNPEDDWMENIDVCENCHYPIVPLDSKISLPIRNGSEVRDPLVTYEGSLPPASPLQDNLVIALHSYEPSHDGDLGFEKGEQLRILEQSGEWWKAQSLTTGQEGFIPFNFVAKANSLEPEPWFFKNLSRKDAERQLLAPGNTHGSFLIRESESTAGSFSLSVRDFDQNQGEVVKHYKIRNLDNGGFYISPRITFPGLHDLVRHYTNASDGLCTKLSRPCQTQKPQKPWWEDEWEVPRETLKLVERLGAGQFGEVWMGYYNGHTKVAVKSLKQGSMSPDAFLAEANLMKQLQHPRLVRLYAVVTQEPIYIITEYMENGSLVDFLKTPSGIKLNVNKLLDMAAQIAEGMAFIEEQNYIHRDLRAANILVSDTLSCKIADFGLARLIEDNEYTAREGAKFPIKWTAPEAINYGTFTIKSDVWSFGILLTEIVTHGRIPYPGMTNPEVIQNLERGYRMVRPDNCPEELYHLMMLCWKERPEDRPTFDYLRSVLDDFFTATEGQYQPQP
Chain of Aurora kinase B (Q96GD4 whole entry): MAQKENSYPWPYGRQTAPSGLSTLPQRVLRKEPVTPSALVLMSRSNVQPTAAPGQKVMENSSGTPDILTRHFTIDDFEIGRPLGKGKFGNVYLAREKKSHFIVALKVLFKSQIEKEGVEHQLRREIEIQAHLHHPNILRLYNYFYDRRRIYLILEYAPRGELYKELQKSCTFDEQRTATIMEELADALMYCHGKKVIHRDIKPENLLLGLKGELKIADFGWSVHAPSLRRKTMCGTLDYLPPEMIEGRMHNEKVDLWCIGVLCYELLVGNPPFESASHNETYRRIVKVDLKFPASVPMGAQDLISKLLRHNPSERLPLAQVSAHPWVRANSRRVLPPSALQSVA
Chain of Serine/threonine-protein kinase PAK 4 (Homo sapiens) (O96013 whole entry, looked up): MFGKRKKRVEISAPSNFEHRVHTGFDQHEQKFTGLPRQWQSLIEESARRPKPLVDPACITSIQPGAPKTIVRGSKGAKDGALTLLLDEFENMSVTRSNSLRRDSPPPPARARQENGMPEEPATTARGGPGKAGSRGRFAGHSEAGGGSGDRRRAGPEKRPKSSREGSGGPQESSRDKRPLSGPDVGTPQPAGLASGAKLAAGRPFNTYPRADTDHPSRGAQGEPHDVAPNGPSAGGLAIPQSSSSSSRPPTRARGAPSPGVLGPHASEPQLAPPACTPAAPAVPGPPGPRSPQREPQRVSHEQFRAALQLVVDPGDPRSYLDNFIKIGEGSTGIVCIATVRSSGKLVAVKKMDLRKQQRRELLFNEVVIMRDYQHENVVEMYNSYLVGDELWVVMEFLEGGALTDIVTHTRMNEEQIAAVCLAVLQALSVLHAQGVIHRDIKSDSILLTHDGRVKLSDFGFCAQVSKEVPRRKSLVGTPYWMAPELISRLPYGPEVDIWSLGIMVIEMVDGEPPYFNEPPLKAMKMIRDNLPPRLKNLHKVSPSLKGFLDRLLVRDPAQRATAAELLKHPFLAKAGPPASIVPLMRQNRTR

inhibition [2]: 18%
inhibition [4]: 3.9%
inhibition [7]: -7.5%
concentration at 0.5 h [8]: 26.8 µM
IC50 [9]: > 201 µM
IC50 [10]: > 117 µM
inhibition [11]: -6.4%
inhibition [12]: 9.9%
inhibition [13]: -1.5%
inhibition [14]: 1.6%
inhibition [15]: 0.2%
inhibition [16]: 11%
inhibition [17]: 6.2%
inhibition [18]: -10%
inhibition [19]: 16%
inhibition [20]: 56%
IC50 [21]: 28 µM
IC50 [22]: 0.42 µM
inhibition [23]: 6.6%
inhibition [25]: 2.5%
concentration at 3 h [27]: < 0.005 µM
IC50 [28]: > 999 µM
Structure (SMILES): Cc1cc([C@@H](C)Nc2ccccc2C(=O)O)c2nc(N3CCOCC3)cc(=O)n2c1 [AZD-6482]
Activity [1]: 6 mmHg
Activity [3]: 7.3 mM
Activity [5]: 2.2 nM
Activity [6]: Non-Toxic
Activity [24]: Non-Toxic
Activity [26]: 1.8 nM
